In ChEMBL document CHEMBL5058577, “EUbOPEN Chemogenomics Library 2 (Multiplex)” (2022):

Tested on: U2OS
Test: Multiplex assay against U2OS
Assay type: toxicity, cell-based
Conditions: human
Method in brief: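 Compound was added to live cells that had been stained at seeding with Hoechst33342, BioTracker Green Microtubule Cytoskeleton Dye, MitoTracker Red and Annexin V Alexa Fluor 680, and imaging followed on a CQ1 microscope at 37°C and 5% CO2. CellPathfinder machine-learning gating divided cells into Hoechst high-intensity objects or normal cells, normal cells into healthy, pyknosed or fragmented nuclei, and pyknosed cells into mitotic or apoptotic. Tubulin, mitochondrial-mass and membrane-permeability phenotypes are per cents of healthy-nucleus cells.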

[1] = 12 h, 1 µM, compound concentration 1 uM, replicate 1
[2] = 12 h, 1 µM, compound concentration 1 uM, replicate 2
[3] = 12 h, 10 µM, compound concentration 10 uM, replicate 1
[4] = 12 h, 10 µM, compound concentration 10 uM, replicate 2
[5] = 24 h, 1 µM, compound concentration 1 uM, replicate 1
[6] = 24 h, 1 µM, compound concentration 1 uM, replicate 2
[7] = 24 h, 10 µM, compound concentration 10 uM, replicate 1
[8] = 24 h, 10 µM, compound concentration 10 uM, replicate 2
[9] = 48 h, 1 µM, compound concentration 1 uM, replicate 1
[10] = 48 h, 1 µM, compound concentration 1 uM, replicate 2
[11] = 48 h, 10 µM, compound concentration 10 uM, replicate 1
[12] = 48 h, 10 µM, compound concentration 10 uM, replicate 2

COc1cc(NC(=O)CCN2CCC(OC(=O)Nc3ccccc3-c3ccccc3)CC2)c(Cl)cc1CNC[C@H](O)c1ccc(O)c2[nH]c(=O)ccc12 [BATEFENTEROL]
Population Apoptotic (%) [1]: 68% | Population Fragmented Nuclei (%) [1]: 29% | Population Healthy Nuclei (%) [1]: 49% | Population Hoechst High Intensity Objects (%) [1]: 4% | Population Membrane Permeable-Phenotype (%) [1]: 5% | Population Mitochondria Different-Phenotype (%) [1]: 5% | Population Mitotic Cells (%) [1]: 31% | Population Normal (%) [1]: 95% | Population Pyknosed Nuclei (%) [1]: 21% | Population Tubulin-Different-Phenotype (%) [1]: 4% | Total Cell Count [1]: 159 | Population Apoptotic (%) [2]: 85% | Population Fragmented Nuclei (%) [2]: 14% | Population Healthy Nuclei (%) [2]: 78% | Population Hoechst High Intensity Objects (%) [2]: 1% | Population Membrane Permeable-Phenotype (%) [2]: 9% | Population Mitochondria Different-Phenotype (%) [2]: 6% | Population Mitotic Cells (%) [2]: 14% | Population Normal (%) [2]: 98% | Population Pyknosed Nuclei (%) [2]: 7% | Population Tubulin-Different-Phenotype (%) [2]: 7% | Total Cell Count [2]: 98 | Population Apoptotic (%) [3]: 72% | Population Fragmented Nuclei (%) [3]: 37% | Population Healthy Nuclei (%) [3]: 44% | Population Hoechst High Intensity Objects (%) [3]: 6% | Population Membrane Permeable-Phenotype (%) [3]: 60% | Population Mitochondria Different-Phenotype (%) [3]: 67% | Population Mitotic Cells (%) [3]: 27% | Population Normal (%) [3]: 93% | Population Pyknosed Nuclei (%) [3]: 18% | Population Tubulin-Different-Phenotype (%) [3]: 75% | Total Cell Count [3]: 196 | Population Apoptotic (%) [4]: 88% | Population Fragmented Nuclei (%) [4]: 18% | Population Healthy Nuclei (%) [4]: 59% | Population Hoechst High Intensity Objects (%) [4]: 7% | Population Membrane Permeable-Phenotype (%) [4]: 57% | Population Mitochondria Different-Phenotype (%) [4]: 95% | Population Mitotic Cells (%) [4]: 11% | Population Normal (%) [4]: 92% | Population Pyknosed Nuclei (%) [4]: 22% | Population Tubulin-Different-Phenotype (%) [4]: 97% | Total Cell Count [4]: 82 | Population Apoptotic (%) [5]: 74% | Population Fragmented Nuclei (%) [5]: 27% | Population Healthy Nuclei (%) [5]: 55% | Population Hoechst High Intensity Objects (%) [5]: 2% | Population Membrane Permeable-Phenotype (%) [5]: 9% | Population Mitochondria Different-Phenotype (%) [5]: 9% | Population Mitotic Cells (%) [5]: 25% | Population Normal (%) [5]: 97% | Population Pyknosed Nuclei (%) [5]: 17% | Population Tubulin-Different-Phenotype (%) [5]: 5% | Total Cell Count [5]: 182 | Population Apoptotic (%) [6]: 100% | Population Fragmented Nuclei (%) [6]: 12% | Population Healthy Nuclei (%) [6]: 75% | Population Hoechst High Intensity Objects (%) [6]: 1% | Population Membrane Permeable-Phenotype (%) [6]: 5% | Population Mitochondria Different-Phenotype (%) [6]: 6% | Population Mitotic Cells (%) [6]: 0% | Population Normal (%) [6]: 98% | Population Pyknosed Nuclei (%) [6]: 11% | Population Tubulin-Different-Phenotype (%) [6]: 2% | Total Cell Count [6]: 103 | Population Apoptotic (%) [7]: 79% | Population Fragmented Nuclei (%) [7]: 38% | Population Healthy Nuclei (%) [7]: 38% | Population Hoechst High Intensity Objects (%) [7]: 4% | Population Membrane Permeable-Phenotype (%) [7]: 32% | Population Mitochondria Different-Phenotype (%) [7]: 59% | Population Mitotic Cells (%) [7]: 20% | Population Normal (%) [7]: 95% | Population Pyknosed Nuclei (%) [7]: 22% | Population Tubulin-Different-Phenotype (%) [7]: 44% | Total Cell Count [7]: 199 | Population Apoptotic (%) [8]: 73% | Population Fragmented Nuclei (%) [8]: 29% | Population Healthy Nuclei (%) [8]: 42% | Population Hoechst High Intensity Objects (%) [8]: 9% | Population Membrane Permeable-Phenotype (%) [8]: 52% | Population Mitochondria Different-Phenotype (%) [8]: 91% | Population Mitotic Cells (%) [8]: 26% | Population Normal (%) [8]: 90% | Population Pyknosed Nuclei (%) [8]: 27% | Population Tubulin-Different-Phenotype (%) [8]: 91% | Total Cell Count [8]: 93 | Population Apoptotic (%) [9]: 82% | Population Fragmented Nuclei (%) [9]: 26% | Population Healthy Nuclei (%) [9]: 54% | Population Hoechst High Intensity Objects (%) [9]: 3% | Population Membrane Permeable-Phenotype (%) [9]: 3% | Population Mitochondria Different-Phenotype (%) [9]: 5% | Population Mitotic Cells (%) [9]: 17% | Population Normal (%) [9]: 96% | Population Pyknosed Nuclei (%) [9]: 19% | Population Tubulin-Different-Phenotype (%) [9]: 3% | Total Cell Count [9]: 242 | Population Apoptotic (%) [10]: 85% | Population Fragmented Nuclei (%) [10]: 17% | Population Healthy Nuclei (%) [10]: 64% | Population Hoechst High Intensity Objects (%) [10]: 4% | Population Mitochondria Different-Phenotype (%) [10]: 1% | Population Mitotic Cells (%) [10]: 14% | Population Normal (%) [10]: 95% | Population Pyknosed Nuclei (%) [10]: 17% | Population Tubulin-Different-Phenotype (%) [10]: 1% | Total Cell Count [10]: 123 | Population Apoptotic (%) [11]: 92% | Population Fragmented Nuclei (%) [11]: 41% | Population Healthy Nuclei (%) [11]: 39% | Population Hoechst High Intensity Objects (%) [11]: 6% | Population Membrane Permeable-Phenotype (%) [11]: 31% | Population Mitochondria Different-Phenotype (%) [11]: 43% | Population Mitotic Cells (%) [11]: 7% | Population Normal (%) [11]: 93% | Population Pyknosed Nuclei (%) [11]: 18% | Population Tubulin-Different-Phenotype (%) [11]: 23% | Total Cell Count [11]: 221 | Population Apoptotic (%) [12]: 94% | Population Fragmented Nuclei (%) [12]: 29% | Population Healthy Nuclei (%) [12]: 32% | Population Hoechst High Intensity Objects (%) [12]: 10% | Population Membrane Permeable-Phenotype (%) [12]: 38% | Population Mitochondria Different-Phenotype (%) [12]: 70% | Population Mitotic Cells (%) [12]: 5% | Population Normal (%) [12]: 89% | Population Pyknosed Nuclei (%) [12]: 37% | Population Tubulin-Different-Phenotype (%) [12]: 48% | Total Cell Count [12]: 105
